Measurements published in ChEMBL document CHEMBL1177770, “A rapid synthesis of lavendustin-mimetic small molecules by click fragment assembly” (Bioorg Med Chem Lett, 2010).

The molecules below were run on HCT-116 (assay: Growth inhibition of human HCT116 cells after 2 days by MTT assay). Settings: HCT-116, 48 h.
Assay type: functional
In short: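 HCT116 colorectal carcinoma cells from KCLB/ATCC were grown in RPMI 1640/DMEM with 10% heat-inactivated FBS at 37 °C and 5% CO₂. Cells were seeded at 5 × 10⁴ cells/ml and exposed in duplicate to a range of concentrations for two days. MTT dye was added for up to 4 h at 37 °C, formazan was solubilized overnight at room temperature, and A570 gave GI₅₀.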

First: O=C(OCCCc1ccccc1)c1cc(-n2cc(-c3cc(O)ccc3O)nn2)ccc1O
Second: COC(=O)c1cc(-n2cc(-c3cc(O)ccc3O)nn2)ccc1O
The GI50 of the first is lower: 20.4 µM for the first, greater than 100 µM for the second.

First: COc1ccc(OC)c(-c2cn(-c3ccc(O)c(C(=O)Nc4cccc(C(F)(F)F)c4)c3)nn2)c1
Second: COc1ccccc1-c1cn(-c2ccc(O)c(C(=O)Nc3cccc(C(F)(F)F)c3)c2)nn1
The GI50 of the first is 1.6-fold higher: 12.9 µM for the first, 7.92 µM for the second.

Going from `COc1cccc2c1C(=O)c1c(O)c3c(c(O)c1C2=O)C[C@@](O)(C(=O)CO)C[C@@H]3O[C@H]1C[C@H](N)[C@H](O)[C@H](C)O1` [DOXORUBICIN] to `COc1ccc(OC)c(-c2cn(-c3ccc(O)c(C(=O)NCCc4ccc(F)cc4)c3)nn2)c1`, the GI50 rises from 0.4 µM to 13.6 µM (34-fold).

Going from `O=C(NCCc1ccc(F)cc1)c1cc(-n2cc(-c3cccc(O)c3)nn2)ccc1O` to `COc1ccc(-c2cn(-c3ccc(O)c(C(=O)NCCc4ccc(F)cc4)c3)nn2)cc1`, the GI50 falls from greater than 100 µM to 12.5 µM.

Compared with `COc1cc(OC)cc(-c2cn(-c3ccc(O)c(C(=O)NCCc4ccc(F)cc4)c3)nn2)c1`, `COc1cc(OC)cc(-c2cn(-c3ccc(O)c(C(=O)Nc4cccc(C(F)(F)F)c4)c3)nn2)c1` is 3.7-fold lower in GI50: 16.1 µM for the first, 4.37 µM for the second.

These molecules were tested on CCRF-CEM (assay: Growth inhibition of human CCRF-CEM cells at 10 uM after 2 days by MTT assay). Settings: 48 h.
Assay type: functional

First: COc1cc(OC)cc(-c2cn(-c3ccc(O)c(C(=O)OCCCc4ccccc4)c3)nn2)c1
Second: COc1ccc(OC)c(-c2cn(-c3ccc(O)c(C(=O)OCCCc4ccccc4)c3)nn2)c1
The inhibition at 10 µM of the first is higher: 8% for the first, 5% for the second.

First: COC(=O)c1cc(-n2cc(-c3ccccc3OC)nn2)ccc1O
Second: COc1ccccc1-c1cn(-c2ccc(O)c(C(=O)O)c2)nn1
The inhibition at 10 µM of the first is lower: 6% for the first, 9% for the second.

Going from `O=C(OCCCc1ccccc1)c1cc(-n2cc(-c3cc(O)ccc3O)nn2)ccc1O` to `O=C(OCCCc1ccccc1)c1cc(-n2cc(-c3cccc(O)c3)nn2)ccc1O`, the inhibition at 10 µM falls from 81% to 9%.

First: COc1ccc(-c2cn(-c3ccc(O)c(C(=O)OCCCc4ccccc4)c3)nn2)cc1
Second: COc1ccccc1-c1cn(-c2ccc(O)c(C(=O)OCCCc3ccccc3)c2)nn1
The inhibition at 10 µM of the first is higher: 5% for the first, 4% for the second.

Going from `COc1ccc(OC)c(-c2cn(-c3ccc(O)c(C(=O)Nc4cccc(C(F)(F)F)c4)c3)nn2)c1` to `COc1ccccc1-c1cn(-c2ccc(O)c(C(=O)Nc3cccc(C(F)(F)F)c3)c2)nn1`, the inhibition at 10 µM rises from 15% to 65%.

First: O=C(NCCc1ccc(F)cc1)c1cc(-n2cc(-c3cccc(O)c3)nn2)ccc1O
Second: O=C(NCCc1ccc(F)cc1)c1cc(-n2cc(-c3cc(O)ccc3O)nn2)ccc1O
The inhibition at 10 µM of the first is higher: 35% for the first, 15% for the second.

`COc1cc(OC)cc(-c2cn(-c3ccc(O)c(C(=O)NCCc4ccc(F)cc4)c3)nn2)c1` and `COc1ccc(OC)c(-c2cn(-c3ccc(O)c(C(=O)NCCc4ccc(F)cc4)c3)nn2)c1` are the same in inhibition at 10 µM: 35% for the first, 35% for the second.

Going from `COC(=O)c1cc(-n2cc(-c3cc(O)ccc3O)nn2)ccc1O` to `COC(=O)c1cc(-n2cc(-c3cccc(O)c3)nn2)ccc1O`, the inhibition at 10 µM falls from 52% to 5%.

First: COc1ccc(-c2cn(-c3ccc(O)c(C(=O)NCCc4ccc(F)cc4)c3)nn2)cc1
Second: COc1ccccc1-c1cn(-c2ccc(O)c(C(=O)NCCc3ccc(F)cc3)c2)nn1
The inhibition at 10 µM of the first is higher: 21% for the first, 11% for the second.

Compared with `COc1cc(OC)cc(-c2cn(-c3ccc(O)c(C(=O)Nc4cccc(C(F)(F)F)c4)c3)nn2)c1`, `COc1ccc(-c2cn(-c3ccc(O)c(C(=O)Nc4cccc(C(F)(F)F)c4)c3)nn2)cc1` is lower in inhibition at 10 µM: 73% for the first, 12% for the second.

Compared with `O=C(Nc1cccc(C(F)(F)F)c1)c1cc(-n2cc(-c3cccc(O)c3)nn2)ccc1O`, `O=C(O)c1cc(-n2cc(-c3cccc(O)c3)nn2)ccc1O` is lower in inhibition at 10 µM: 13% for the first, 3% for the second.

Compared with `COc1ccc(-c2cn(-c3ccc(O)c(C(=O)O)c3)nn2)cc1`, `COC(=O)c1cc(-n2cc(-c3ccc(OC)cc3)nn2)ccc1O` is higher in inhibition at 10 µM: 9% for the first, 16% for the second.

Going from `COC(=O)c1cc(-n2cc(-c3cc(OC)cc(OC)c3)nn2)ccc1O` to `COc1cc(OC)cc(-c2cn(-c3ccc(O)c(C(=O)O)c3)nn2)c1`, the inhibition at 10 µM rises from 3% to 9%.

First: COc1ccc(OC)c(-c2cn(-c3ccc(O)c(C(=O)O)c3)nn2)c1
Second: COC(=O)c1cc(-n2cc(-c3cc(OC)ccc3OC)nn2)ccc1O
The inhibition at 10 µM of the first is higher: 9% for the first, 3% for the second.

Each molecule was assayed on HCT-116 (assay: Growth inhibition of human HCT116 cells at 10 uM after 2 days by MTT assay). Settings: HCT-116, 48 h.
Assay type: functional

First: COc1cc(OC)cc(-c2cn(-c3ccc(O)c(C(=O)OCCCc4ccccc4)c3)nn2)c1
Second: COc1ccc(OC)c(-c2cn(-c3ccc(O)c(C(=O)OCCCc4ccccc4)c3)nn2)c1
The inhibition at 10 µM of the first is higher: 19% for the first, 13% for the second.

First: COC(=O)c1cc(-n2cc(-c3ccccc3OC)nn2)ccc1O
Second: COc1ccccc1-c1cn(-c2ccc(O)c(C(=O)O)c2)nn1
The inhibition at 10 µM of the first is higher: 8% for the first, 4% for the second.

Compared with `O=C(OCCCc1ccccc1)c1cc(-n2cc(-c3cc(O)ccc3O)nn2)ccc1O`, `O=C(OCCCc1ccccc1)c1cc(-n2cc(-c3cccc(O)c3)nn2)ccc1O` is lower in inhibition at 10 µM: 39% for the first, 11% for the second.

Compared with `COc1ccc(-c2cn(-c3ccc(O)c(C(=O)OCCCc4ccccc4)c3)nn2)cc1`, `COc1ccccc1-c1cn(-c2ccc(O)c(C(=O)OCCCc3ccccc3)c2)nn1` is lower in inhibition at 10 µM: 12% for the first, 7% for the second.

Compared with `COc1ccc(OC)c(-c2cn(-c3ccc(O)c(C(=O)Nc4cccc(C(F)(F)F)c4)c3)nn2)c1`, `COc1ccccc1-c1cn(-c2ccc(O)c(C(=O)Nc3cccc(C(F)(F)F)c3)c2)nn1` is higher in inhibition at 10 µM: 46% for the first, 61% for the second.

Compared with `COc1cc(OC)cc(-c2cn(-c3ccc(O)c(C(=O)NCCc4ccc(F)cc4)c3)nn2)c1`, `COc1ccc(OC)c(-c2cn(-c3ccc(O)c(C(=O)NCCc4ccc(F)cc4)c3)nn2)c1` is higher in inhibition at 10 µM: 43% for the first, 44% for the second.

Going from `COC(=O)c1cc(-n2cc(-c3cc(O)ccc3O)nn2)ccc1O` to `COC(=O)c1cc(-n2cc(-c3cccc(O)c3)nn2)ccc1O`, the inhibition at 10 µM falls from 15% to 6%.

Going from `COc1ccc(-c2cn(-c3ccc(O)c(C(=O)NCCc4ccc(F)cc4)c3)nn2)cc1` to `COc1ccccc1-c1cn(-c2ccc(O)c(C(=O)NCCc3ccc(F)cc3)c2)nn1`, the inhibition at 10 µM falls from 62% to 23%.

Compared with `COc1cc(OC)cc(-c2cn(-c3ccc(O)c(C(=O)Nc4cccc(C(F)(F)F)c4)c3)nn2)c1`, `COc1ccc(-c2cn(-c3ccc(O)c(C(=O)Nc4cccc(C(F)(F)F)c4)c3)nn2)cc1` is lower in inhibition at 10 µM: 62% for the first, 9% for the second.

Compared with `O=C(Nc1cccc(C(F)(F)F)c1)c1cc(-n2cc(-c3cccc(O)c3)nn2)ccc1O`, `O=C(O)c1cc(-n2cc(-c3cccc(O)c3)nn2)ccc1O` is lower in inhibition at 10 µM: 25% for the first, 5% for the second.

Going from `COc1ccc(-c2cn(-c3ccc(O)c(C(=O)O)c3)nn2)cc1` to `COC(=O)c1cc(-n2cc(-c3ccc(OC)cc3)nn2)ccc1O`, the inhibition at 10 µM falls from 8% to 6%.

Going from `COC(=O)c1cc(-n2cc(-c3cc(OC)cc(OC)c3)nn2)ccc1O` to `COc1cc(OC)cc(-c2cn(-c3ccc(O)c(C(=O)O)c3)nn2)c1`, the inhibition at 10 µM falls from 3% to 2%.

Compared with `COC(=O)c1cc(-n2cc(-c3cc(OC)ccc3OC)nn2)ccc1O`, `O=C(NCCc1ccc(F)cc1)c1cc(-n2cc(-c3cc(O)ccc3O)nn2)ccc1O` is higher in inhibition at 10 µM: 6% for the first, 18% for the second.

The molecules below were run on CCRF-CEM (assay: Growth inhibition of human CCRF-CEM cells after 2 days by MTT assay). Settings: 48 h.
Assay type: functional

Compared with `O=C(OCCCc1ccccc1)c1cc(-n2cc(-c3cc(O)ccc3O)nn2)ccc1O`, `COC(=O)c1cc(-n2cc(-c3cc(O)ccc3O)nn2)ccc1O` is 15-fold higher in GI50: 0.93 µM for the first, 13.9 µM for the second.

Going from `COc1ccc(OC)c(-c2cn(-c3ccc(O)c(C(=O)Nc4cccc(C(F)(F)F)c4)c3)nn2)c1` to `COc1ccccc1-c1cn(-c2ccc(O)c(C(=O)Nc3cccc(C(F)(F)F)c3)c2)nn1`, the GI50 falls from greater than 100 µM to 10.5 µM.

Going from `COc1cccc2c1C(=O)c1c(O)c3c(c(O)c1C2=O)C[C@@](O)(C(=O)CO)C[C@@H]3O[C@H]1C[C@H](N)[C@H](O)[C@H](C)O1` [DOXORUBICIN] to `COc1ccc(OC)c(-c2cn(-c3ccc(O)c(C(=O)NCCc4ccc(F)cc4)c3)nn2)c1`, the GI50 rises from 0.02 µM to 22.9 µM (1100-fold).

First: O=C(NCCc1ccc(F)cc1)c1cc(-n2cc(-c3cccc(O)c3)nn2)ccc1O
Second: COc1ccc(-c2cn(-c3ccc(O)c(C(=O)NCCc4ccc(F)cc4)c3)nn2)cc1
The GI50 of the first is lower: 22.8 µM for the first, greater than 100 µM for the second.

Compared with `COc1cc(OC)cc(-c2cn(-c3ccc(O)c(C(=O)NCCc4ccc(F)cc4)c3)nn2)c1`, `COc1cc(OC)cc(-c2cn(-c3ccc(O)c(C(=O)Nc4cccc(C(F)(F)F)c4)c3)nn2)c1` is lower in GI50: greater than 100 µM for the first, 6.41 µM for the second.

What follows are molecules tested on HaCaT (assay: Cytotoxicity against human HaCaT cells). Settings: not given.

`O=C(O)c1cc(NCc2cc(O)ccc2O)ccc1O` [LAVENDUSTIN C] was tested, and the IC50 was greater than 100 µM.
